For assay [1], the system named is MCF7. Kind of assay: Cytotoxicity against human MCF7 cells by resazurin reduction assay. The format is functional, cell-based.
Assay [2] relates to NCI-H187. As to the kind of experiment: Cytotoxicity against human NCI-H187 cells by resazurin reduction assay. The format is functional, cell-based.
The test system of assay [3] is Salmonella typhimurium. Kind of assay: Antibacterial activity against Salmonella typhimurium TISTR 292 by broth dilution method. The class given is functional, Salmonella enterica subsp. enterica serovar Typhimurium. In outline: (§1)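 MIC found by 2-fold serial dilution in Mueller Hinton broth following CLSI (2002) recommendations. Test substances dissolved in DMSO. Vancomycin and gentamycin run as reference drugs.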

Assay [4] deals with Escherichia coli. As to the kind of experiment: Antibacterial activity against Escherichia coli TISTR 780 by broth dilution method. The class given is functional. In outline: as §1
The test system of assay [5] is Staphylococcus aureus. As to the kind of experiment: Antibacterial activity against methicillin-resistant Staphylococcus aureus SK1 by broth dilution method. The format is functional.
Assay [6] has as its system Staphylococcus aureus. Kind of assay: Antibacterial activity against Staphylococcus aureus TISTR 1466 by broth dilution method. The class given is functional. In outline:
as §1

Assay [7] has as its system KB. Kind of assay: Cytotoxicity against human KB cells by resazurin reduction assay. The format is functional, cell-based.
Where [8] appears, read: Homo sapiens, MCF7, read-out: IC50.
The mark [9] stands for this setting: Homo sapiens, NCI-H187, read-out: IC50.
[10] abbreviates: Homo sapiens, KB, read-out: IC50.
Where [11] appears, read: Salmonella enterica subsp. enterica serovar Typhimurium.

Values after ≈ are worked out from the molar mass of the structure shown. Active and inactive are the calls of the source. The calls are words filed in the database; no cut-off is given here.

Regarding `COc1cc2[nH]c3ccccc3c2cc1O`, the figures for the IC50 in assay [1] (setting [8]), in assay [2] (setting [9]) and in assay [7] (setting [10]) were 31.4 µM, 27.4 µM and 213 µM, respectively. Moreover, the MIC in assay [3] (Salmonella enterica) and in assay [4] was 128 µg/mL (≈ 600 µM) throughout. The MIC result in assay [5] and in assay [6] was “inactive” in each case.

As to `COC(=O)c1ccc2[nH]c3ccccc3c2c1`, the IC50 in assay [1] (setting [8]) was determined as 170 µM; in assay [2] (setting [9]) it was 95.8 µM; in assay [7] (setting [10]), 59.7 µM. Moreover, the MIC in assay [3] (Salmonella enterica) and in assay [4] was 128 µg/mL (≈ 568 µM) throughout. Further, the MIC result in assay [5] and in assay [6] was “inactive” throughout.

Turning to `COc1ccc2c(c1)[nH]c1cc(O)c(C=O)cc12`, the IC50 in assay [1] (setting [8]) was found to be 69.1 µM; in assay [2] (setting [9]), 45.9 µM; in assay [7] (setting [10]) it was 181 µM. Besides, the MIC in assay [3] (Salmonella enterica) and in assay [5] was 128 µg/mL (≈ 531 µM) throughout. Further, the MIC entry in assay [4] and in assay [6] was “inactive” in each case.

On to `COc1ccc2c(c1)[nH]c1c(CC=C(C)C)c(O)c(C=O)cc12`, for which the figures for the IC50 in assay [1] (setting [8]), in assay [2] (setting [9]) and in assay [7] (kb) were 53.9 µM, 42.3 µM and “Not Active”, respectively. For the same compound, the MIC in assay [3] (Salmonella enterica) and in assay [4] was 128 µg/mL (≈ 414 µM) in each case. In addition, the MIC result in assay [5] and in assay [6] was “inactive” each time.

On to `CC(C)=CCc1c(O)c(C=O)cc2c1[nH]c1cc(O)ccc12` [7-HYDROXYHEPTAPHYLLINE], for which the IC50 result in assay [1] (mcf7) was “Not Active”; in assay [2] (setting [9]) it was 19.6 µM; in assay [7] (setting [10]), 107 µM. Besides, the MIC in assay [3] (Salmonella enterica) amounted to 64 µg/mL (≈ 217 µM); in assay [4], 64 µg/mL (≈ 217 µM); in assay [5], 4 µg/mL (≈ 13.5 µM); in assay [6], 8 µg/mL (≈ 27.1 µM).

In the case of `CC1(C)C=Cc2c(ccc3[nH]c4cc(O)c(C=O)cc4c23)O1` [CLAURAILAS D], the IC50 worked out at 66.1 µM in assay [1] (setting [8]), 60.8 µM in assay [2] (setting [9]) and 293 µM in assay [7] (setting [10]). For the same compound, the MIC was determined as 128 µg/mL (≈ 436 µM) in assay [3] (Salmonella enterica), 64 µg/mL (≈ 218 µM) in assay [4] and 128 µg/mL (≈ 436 µM) in assay [5]. Also, the MIC result in assay [6] is “inactive”.

With `Cc1cc2c([nH]c3ccc4c(c32)C=CC(C)(C)O4)c(-c2c(O)c(C)cc3c2[nH]c2ccc4c(c23)C=CC(C)(C)O4)c1O` [CLAUSENAWALLINE A], the MIC in assay [3] (Salmonella enterica) is 128 µg/mL (≈ 230 µM); in assay [5] it was 128 µg/mL (≈ 230 µM); in assay [6], 64 µg/mL (≈ 115 µM). For the same compound, in assay [4], the MIC entry was “inactive”.

Turning to `COc1cc2[nH]c3c(CC=C(C)C)c(O)c(C=O)cc3c2c(-c2cc3c(cc2O)[nH]c2ccccc23)c1O` [CLAUSENAWALLINE B], the MIC in assay [3] (Salmonella enterica) is 128 µg/mL (≈ 253 µM); in assay [4], 128 µg/mL (≈ 253 µM); in assay [5], 16 µg/mL (≈ 31.6 µM); in assay [6] it was 8 µg/mL (≈ 15.8 µM).

Take `Cc1cc2c([nH]c3ccc4c(c32)C=CC(C)(C)O4)c2c1OC(C)(C)C=C2` [CLAUSENAWALLINE C]: the IC50 result in assay [1] (mcf7), in assay [2] (nci-h187) and in assay [7] (kb) was “Not Active” each time. Moreover, the MIC in assay [3] (Salmonella enterica) and in assay [4] was 128 µg/mL (≈ 371 µM) each time. In addition, the MIC result in assay [5] and in assay [6] was “inactive” in each case.

On to `COc1ccc2c(c1)[nH]c1cc(OC)c(O)cc12` [CLAUSENAWALLINE D], for which the MIC in assay [3] (Salmonella enterica) and in assay [4] was 128 µg/mL (≈ 526 µM) each time. Besides, the MIC result in assay [5] and in assay [6] was “inactive” each time.

As to `COc1cc2[nH]c3ccc(O)c(-c4c(O)c(C)cc5c4[nH]c4ccc6c(c45)C=CC(C)(C)O6)c3c2cc1C` [CLAUSENAWALLINE E], the MIC in assay [3] (Salmonella enterica) is 128 µg/mL (≈ 254 µM); in assay [4], 128 µg/mL (≈ 254 µM); in assay [5] it was 8 µg/mL (≈ 15.9 µM); in assay [6], 8 µg/mL (≈ 15.9 µM).

Regarding `COC(=O)c1cc2c([nH]c3ccccc32)c(O)c1-c1c(O)c(C=O)cc2c1[nH]c1cc(OC)ccc12` [CLAUSENAWALLINE F], the IC50 in assay [1] (setting [8]) came out at 62.3 µM; in assay [2] (setting [9]), 4.5 µM; in assay [7] (setting [10]), 10.2 µM. The MIC entry in assay [3] (setting [11]) was “inactive”. For the same compound, the MIC was 128 µg/mL (≈ 266 µM) in assay [4], 64 µg/mL (≈ 133 µM) in assay [5] and 64 µg/mL (≈ 133 µM) in assay [6].

For the compound `COC(=O)c1ccc2[nH]c3cc(OC)ccc3c2c1` [CLAUSINE C], the IC50 result in assay [1] (mcf7), in assay [2] (nci-h187) and in assay [7] (kb) was “Not Active” throughout. Moreover, in assay [3] (Salmonella enterica), the MIC was found to be 128 µg/mL (≈ 501 µM). Moreover, the MIC entry in assay [4], in assay [5] and in assay [6] was “inactive” in each case.

In the case of `COC(=O)c1cc2c(cc1OC)[nH]c1ccccc12` [CLAUSINE L], the IC50 entry in assay [1] (mcf7), in assay [2] (nci-h187) and in assay [7] (kb) was “Not Active” in each case. In addition, the MIC in assay [3] (Salmonella enterica) and in assay [4] was 128 µg/mL (≈ 501 µM) in each case. Besides, the MIC entry in assay [5] and in assay [6] was “inactive” each time.

Turning to `COC(=O)c1cc2c(cc1OC)[nH]c1cc(OC)ccc12` [CLAUSZOLINE C], the IC50 entry in assay [1] (mcf7), in assay [2] (nci-h187) and in assay [7] (kb) was “Not Active” throughout. The MIC in assay [3] (Salmonella enterica) and in assay [4] was 128 µg/mL (≈ 449 µM) each time. In addition, the MIC entry in assay [5] and in assay [6] was “inactive” throughout.

Take `COc1ccc2c(c1)[nH]c1ccc(C=O)cc12` [CLAUSZOLINE K]: the IC50 result in assay [1] (mcf7), in assay [2] (nci-h187) and in assay [7] (kb) was “Not Active” each time. The MIC result in assay [3] (setting [11]) and in assay [6] was “inactive” each time. For the same compound, the MIC in assay [4] and in assay [5] was 128 µg/mL (≈ 568 µM) in each case.

For the compound `COc1cccc2c1C(=O)c1c(O)c3c(c(O)c1C2=O)C[C@@](O)(C(=O)CO)C[C@@H]3O[C@H]1C[C@H](N)[C@H](O)[C@H](C)O1` [DOXORUBICIN], the IC50 is 16.8 µM in assay [1] (setting [8]), 0.1 µM in assay [2] (setting [9]) and 1.7 µM in assay [7] (setting [10]).

As for `Cc1c2ccncc2c(C)c2c1[nH]c1ccccc12` [ELLIPTECINE], the values for the IC50 in assay [2] (setting [9]) and in assay [7] (setting [10]) were 3.1 µM and 5.2 µM, respectively.

Consider `COc1cc2[nH]c3ccccc3c2cc1C=O` [GLYCOSININE], for which the results for the IC50 in assay [1] (setting [8]), in assay [2] (setting [9]) and in assay [7] (setting [10]) were 111 µM, 18.2 µM and 103 µM, respectively. Moreover, the MIC in assay [3] (Salmonella enterica) and in assay [5] was 128 µg/mL (≈ 568 µM) in each case. For the same compound, the MIC result in assay [4] and in assay [6] was “inactive” each time.

Consider `Cc1cc2c([nH]c3ccccc32)c2c1OC(C)(C)C=C2` [GRINIMIBINE], for which the values for the IC50 in assay [1] (setting [8]), in assay [2] (setting [9]) and in assay [7] (setting [10]) were 28.8 µM, 58.9 µM and 263 µM, respectively. Moreover, the MIC result in assay [3] (setting [11]), in assay [5] and in assay [6] was “inactive” in each case. For the same compound, in assay [4], the MIC is 128 µg/mL (≈ 486 µM).

Consider `CC(C)=CCc1c(O)c(C=O)cc2c1[nH]c1ccccc12` [HEPTAPHYLLINE], for which the results for the IC50 in assay [1] (setting [8]), in assay [2] (setting [9]) and in assay [7] (setting [10]) were 171 µM, 20.2 µM and 94.2 µM, respectively. The MIC in assay [3] (Salmonella enterica) and in assay [4] was 128 µg/mL (≈ 458 µM) throughout. Moreover, the MIC entry in assay [5] and in assay [6] was “inactive” in each case.

As for `COc1ccc2c(c1)[nH]c1cc(OC)c(C=O)cc12` [LANSINE], the IC50 result in assay [1] (mcf7), in assay [2] (nci-h187) and in assay [7] (kb) was “Not Active” in each case. Besides, the MIC result in assay [3] (setting [11]), in assay [5] and in assay [6] was “inactive” each time. This compound also registered an MIC in assay [4] of 128 µg/mL (≈ 501 µM).

As for `O=Cc1cc2c(cc1O)[nH]c1ccccc12` [MUKONAL], the IC50 result in assay [1] (mcf7), in assay [2] (nci-h187) and in assay [7] (kb) was “Not Active” each time. The MIC in assay [3] (Salmonella enterica) amounted to 128 µg/mL (≈ 606 µM); in assay [4], 128 µg/mL (≈ 606 µM); in assay [5] it was 64 µg/mL (≈ 303 µM). In assay [6], the MIC entry is “inactive”.

In the case of `COC(=O)c1cc2c(cc1O)[nH]c1ccccc12` [MUKONIDINE], the 50% inhibitory concentration (IC50) in assay [1] (setting [8]) is 205 µM; in assay [2] (setting [9]), 134 µM; in assay [7] (kb), “Not Active”. Moreover, the MIC was determined as 32 µg/mL (≈ 133 µM) in assay [3] (Salmonella enterica), 128 µg/mL (≈ 531 µM) in assay [4], 64 µg/mL (≈ 265 µM) in assay [5] and 64 µg/mL (≈ 265 µM) in assay [6].

For the compound `CN[C@H](CC(C)C)C(=O)N[C@H]1C(=O)N[C@@H](CC(N)=O)C(=O)N[C@H]2C(=O)N[C@H]3C(=O)N[C@H](C(=O)N[C@H](C(=O)O)c4cc(O)cc(O)c4-c4cc3ccc4O)[C@H](O)c3ccc(c(Cl)c3)Oc3cc2cc(c3O[C@@H]2O[C@H](CO)[C@@H](O)[C@H](O)[C@H]2O[C@H]2C[C@](C)(N)[C@H](O)[C@H](C)O2)Oc2ccc(cc2Cl)[C@H]1O` [VANCOMYCIN], the lowest concentration to inhibit growth in assay [6] (MIC) was 0.25 µg/mL (≈ 0.173 µM).

GENTAMICIN: the figures for the minimum inhibitory concentration (MIC) in assay [3] (setting [11]) and in assay [4] were 0.125 µg/mL and 0.25 µg/mL, respectively.

The record behind these values is ChEMBL document CHEMBL2034969, “Bioactive carbazole alkaloids from Clausena wallichii roots” (J Nat Prod, 2012).
